SR-BI DiI inh – mouse SR-BI HDL lipid transfer inhibition | Q61009 | ldlA[mSR-BI] CHO cells, DiI-HDL uptake fluorescence, 3 h | inhibition, % at 12.5 µM | 0.96% of 320,000 active | AID 488896;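 active = mean replicate inhibition of at least 70% and a set share of replicates each scoring 70 or more; inconclusive = meets just one of the two criteria; inactive = fails both criteria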;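 note: 0% = median of neutral control wells and 100% = median of positive control wells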
Target sequence (Q61009 whole entry, looked up): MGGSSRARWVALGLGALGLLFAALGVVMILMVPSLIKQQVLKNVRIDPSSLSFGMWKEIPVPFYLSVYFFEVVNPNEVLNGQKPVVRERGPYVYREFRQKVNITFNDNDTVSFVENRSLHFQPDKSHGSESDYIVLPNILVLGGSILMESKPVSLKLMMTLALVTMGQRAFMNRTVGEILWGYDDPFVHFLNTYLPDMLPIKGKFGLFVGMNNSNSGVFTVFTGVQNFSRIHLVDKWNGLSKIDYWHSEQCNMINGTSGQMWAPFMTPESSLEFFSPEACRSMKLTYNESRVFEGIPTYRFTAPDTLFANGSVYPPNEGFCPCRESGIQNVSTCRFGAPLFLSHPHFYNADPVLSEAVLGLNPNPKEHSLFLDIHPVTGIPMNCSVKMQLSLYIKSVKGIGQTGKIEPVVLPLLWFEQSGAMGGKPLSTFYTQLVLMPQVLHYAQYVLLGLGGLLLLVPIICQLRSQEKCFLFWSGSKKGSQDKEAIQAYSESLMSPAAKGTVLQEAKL
Vif inh – inhibitors of HIV Vif | HEK293T cells, Vif self-association by quenched fluorescence, imaging, 24 h | inhibition, % at 7.49 µM | 0.35% of 340,000 active | AID 602346; in the data active = inhibition above about 50%, passing the limit was not always enough; inconclusive = no clear call, values can overlap the other calls; inactive = below about 31%
C2C12 statin – suppression of simvastatin myotoxicity; rescue of ATP level, % at 7.49 µM; AID 602340; C2C12 myotubes + simvastatin, ATP luminescence, 48 h; scaled: DMSO 0, geranylgeraniol control 100; 0.78% of 330,000 active;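 active = mean ATP rescue above about 67%, or every replicate alone reaching that limit, limit read from the data, passing the limit was not always enough; inconclusive = no clear call, values can overlap the other calls; inactive = mean under the limit and some replicate under it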;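 note: myotubes were challenged with 10 µM simvastatin during compound exposure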
SR-BI DiI-HDL act – SR-BI HDL lipid transfer activation; CHO ldlA[mSR-BI] cells, DiI-HDL uptake fluorescence, 3 h; 100 = double the neutral-control signal; activation, % at 12.5 µM; 0.096% of 320,000 active; AID 504775;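 active = mean replicate activation of at least 60% and every replicate at or above 60%; inconclusive = mean or all-replicate condition met, but not both; inactive = mean below 60% and not all replicates reaching 60%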;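 note: 0% = median plate neutral-control signal and 100% = twice that signal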
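Material – SR-BI-overexpressing, LDLR-lacking CHO cells · Medium – BSA-supplemented, HEPES-buffered Ham's F12, pH 7.4 · Doses – single concentration · Times – compound with DiI-HDL co-incubation, 3 h at 37 °C · Measured by – bottom-read fluorescence, 550/595 nm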
* = called active by the depositor. A selection: hits, their analogues and other compounds. The true share with any hit is near 1.7%.

Results for COc1ccc2sc(-c3ccc(N(C)C)cc3)c(-c3cnc(OC)nc3)c2c1 ?
SR-BI DiI inh: 82*; C2C12 statin: -23; SR-BI DiI-HDL act: -82

Results for Cc1noc(C)c1S(=O)(=O)Nc1ccc2c(c1)CC(=O)N([C@H](C)CO)C[C@@H](C)[C@@H](CN(C)C(=O)Nc1ccc3c(c1)OCO3)O2 ?
C2C12 statin: 5

How did COc1ccc(-c2nn(-c3ccccc3)cc2/C=N/NC(=O)c2cccc(S(=O)(=O)Nc3ccccc3OC)c2)cc1 do in these assays?
SR-BI DiI inh: 48; Vif inh: 11; SR-BI DiI-HDL act: -48

How did CC(=O)N(C)C[C@@H]1Oc2ncc(C#CC(C)(C)O)cc2C(=O)N([C@H](C)CO)C[C@@H]1C do in these assays?
C2C12 statin: 3

What do the screens show for `COc1ccccc1C(=O)NCCNc1nc2cc(C)cc(C)c2cc1C#N`?
SR-BI DiI inh: 110*; Vif inh: -2; C2C12 statin: -32; SR-BI DiI-HDL act: -110

How did COc1cccc(/C=N/NC(=O)C(=O)Nc2ccccc2OC(F)(F)C(F)F)c1O do in these assays?
SR-BI DiI inh: 110*; Vif inh: 3; SR-BI DiI-HDL act: -110

Results for Cc1ccc(CC(=O)c2ccc(Cl)cc2)cc1 ?
SR-BI DiI inh: -381; Vif inh: -13; C2C12 statin: 133*; SR-BI DiI-HDL act: inconclusive

Results for COc1cc(/C=C/C(=O)OCC(=O)Nc2ccc(S(=O)(=O)N3CCCC3)cc2)ccc1O ?
SR-BI DiI inh: 82*; Vif inh: 4; SR-BI DiI-HDL act: -82

How did O=C(Nc1ccc(Cl)c(S(=O)(=O)N2CCOCC2)c1)c1cc(-c2ccccn2)nc2ccccc12 do in these assays?
SR-BI DiI inh: 83*; Vif inh: -5; C2C12 statin: -17; SR-BI DiI-HDL act: -83

How did O=C(Nn1c(C2CCC2)nc2ccccc2c1=O)C1CCC1 do in these assays?
SR-BI DiI inh: -8; Vif inh: -1; C2C12 statin: 85*; SR-BI DiI-HDL act: 8

How did C[C@H]1CN([C@@H](C)CO)C(=O)Cc2cc(N(C)C)ccc2O[C@H]1CN(C)Cc1ccc(C(F)(F)F)cc1 do in these assays?
C2C12 statin: -88

How did CC(=O)N(C)C[C@@H]1Oc2ncc(-c3cccc(F)c3)cc2C(=O)N([C@H](C)CO)C[C@H]1C do in these assays?
C2C12 statin: -5

What do the screens show for `OCCNCc1cccc(-c2ccccc2)c1O`?
SR-BI DiI inh: 0; Vif inh: 5; C2C12 statin: 100*; SR-BI DiI-HDL act: 0

Results for Cc1noc(N)c1C(=O)Nc1ccc(F)c(Cl)c1 ?
SR-BI DiI inh: 13; Vif inh: -4; C2C12 statin: 130*; SR-BI DiI-HDL act: -13

What do the screens show for `CC(C)CC#Cc1cnc2c(c1)C(=O)N([C@H](C)CO)C[C@H](C)[C@@H](CN(C)C(=O)Cc1ccccc1)O2`?
C2C12 statin: 77*

Results for N#C/C(C(=O)NCc1ccco1)=C1/SC(Cc2ccc(F)cc2)C(=O)N1c1ccccc1 (configuration not stated) ?
SR-BI DiI inh: -34; Vif inh: -2; C2C12 statin: 87*; SR-BI DiI-HDL act: 34

What do the screens show for `COCC(=O)Nc1nc2n(n1)C(c1ccc(Cl)cc1)CC(c1ccc(OC)cc1)N2` (configuration not stated)?
SR-BI DiI inh: 74*; Vif inh: 3; C2C12 statin: 19; SR-BI DiI-HDL act: -74

Results for COC(=O)NC(=S)Nc1ccc(Oc2ccc(Cl)cc2Cl)c(Cl)c1 ?
SR-BI DiI inh: 13; Vif inh: -16; C2C12 statin: 126*; SR-BI DiI-HDL act: -13

What do the screens show for `Cn1c(C(=O)O)c(C=O)c2ccccc21`?
SR-BI DiI inh: -15; Vif inh: 8; C2C12 statin: 15; SR-BI DiI-HDL act: 15

Results for ONC(=Nc1ccccc1)C(=Nc1ccccc1)NO ?
SR-BI DiI inh: -23; Vif inh: 1; C2C12 statin: 86*; SR-BI DiI-HDL act: 23

Results for O=C(N/N=C/c1c[nH]c2ccccc12)c1cc(-c2ccccc2)n[nH]1 ?
SR-BI DiI inh: 34; Vif inh: -2; SR-BI DiI-HDL act: -34

What do the screens show for `O=C(N/N=C/c1c[nH]c2ccccc12)c1cc(-c2ccc3ccccc3c2)n[nH]1`?
SR-BI DiI inh: 73*; Vif inh: -2; SR-BI DiI-HDL act: -73

How did CO[C@@H]1CN(C)C(=O)c2ccc(NS(C)(=O)=O)cc2OC[C@@H](C)N(CC2CCOCC2)C[C@@H]1C do in these assays?
C2C12 statin: 9

What do the screens show for `O=C(Cc1ccccc1)NCC(=O)N/N=C/c1ccc([N+](=O)[O-])s1`?
SR-BI DiI inh: 3; Vif inh: 0; C2C12 statin: 163*; SR-BI DiI-HDL act: -3

What do the screens show for `N#C/C(=C/C1=C(N2CCOCC2)C(=C/c2ccc(Cl)cc2Cl)/CC1)C(=O)Nc1ccccc1F`?
SR-BI DiI inh: 74*; Vif inh: 0; SR-BI DiI-HDL act: -74

How did Cc1nc2cc(C(=O)NCCN3CCOCC3)ccc2n1-c1ccc(F)cc1F do in these assays?
SR-BI DiI inh: -8; Vif inh: 1; C2C12 statin: 98*; SR-BI DiI-HDL act: 8

What do the screens show for `Cc1ccc(C(=O)Nc2cccc(-c3ccc(N4CCOCC4)nn3)c2)cc1[N+](=O)[O-]`?
SR-BI DiI inh: 73*; Vif inh: -15; C2C12 statin: -50; SR-BI DiI-HDL act: -73

What do the screens show for `COc1ccccc1NC(=O)N[C@H]1CC[C@H](CCNS(=O)(=O)c2ccc(F)cc2)O[C@@H]1CO`?
C2C12 statin: -3

Results for Cc1ccc(S(=O)(=O)N(C)C[C@@H]2Oc3ccc(NS(=O)(=O)c4ccc(F)cc4)cc3C(=O)N([C@H](C)CO)C[C@H]2C)cc1 ?
C2C12 statin: -4

Results for Cc1nn(-c2ccccc2)c(N2CCCC2)c1/C=N/NC(=O)c1ccccc1O ?
SR-BI DiI inh: 55; Vif inh: -1; SR-BI DiI-HDL act: -55

Results for O=[N+]([O-])c1cc2c(cc1/C=N\NS(=O)(=O)c1ccccc1)OCO2 ?
SR-BI DiI inh: -9; Vif inh: 3; C2C12 statin: -15; SR-BI DiI-HDL act: 9

What do the screens show for `O=C(c1ccncc1)N1N=C(c2ccc(Br)cc2)CC1c1ccccc1O` (configuration not stated)?
SR-BI DiI inh: 75*; Vif inh: 0; C2C12 statin: 15; SR-BI DiI-HDL act: -75

What do the screens show for `CCOC(=O)CCc1ccc(NC(=O)/C=C/c2ccc([N+](=O)[O-])o2)cc1`?
SR-BI DiI inh: 74*; Vif inh: 10; SR-BI DiI-HDL act: -74

How did CCC(=O)Nc1cccc(-c2nc3ccc(C)cc3o2)c1 do in these assays?
SR-BI DiI inh: 31; Vif inh: -2; C2C12 statin: -8; SR-BI DiI-HDL act: -31

How did COc1ccc(S(=O)(=O)n2ccc(C)n2)cc1C do in these assays?
SR-BI DiI inh: -6; Vif inh: -3; C2C12 statin: 0; SR-BI DiI-HDL act: 6

How did O=C(NNC(=O)c1ccc2ccccc2c1O)c1cccs1 do in these assays?
SR-BI DiI inh: 106*; Vif inh: -10; C2C12 statin: 10; SR-BI DiI-HDL act: -106

How did CCN1C(=O)c2cccc3c(S(=O)(=O)Nc4ccccc4)ccc1c23 do in these assays?
SR-BI DiI inh: -2; Vif inh: inconclusive; C2C12 statin: 13; SR-BI DiI-HDL act: 2
